We go through twelve compounds from ChEMBL document CHEMBL4428080, “Discovery and Pharmacological Characterization of Novel Quinazoline-Based PI3K Delta-Selective Inhibitors” (ACS Med Chem Lett, 2016).

In brackets after ≈: the same amount, converted by molar mass.

Data set [1] in a line: Equilibrium solubility of the compound at pH 6.8 by high-throughput assay. The data set is classed as physicochemical. The conditions noted are these: buffer. The procedure, abridged: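 High-throughput equilibrium solubility determination at pH 6.8, reported in mM.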
A short description of data set [2]: Octanol/water partition coefficient, log P of the compound by high-throughput assay. The data set is classed as physicochemical.
Data set [3] in a line: Dose normalized Cmax in Sprague-Dawley rat at 30 mg/kg, po by HPLC method. Format: ADME, organism-based. The settings on record: in vivo. The procedure, abridged: (§1)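 Oral PK in Sprague Dawley rats at 3 or 30 mg/kg and in dogs at 0.3 mg/kg. Dose-normalized parameters are scaled to 1 mg·kg^-1.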
A short description of data set [4]: Tmax in Lewis rat blood at 30 mg/kg, po administered as single dose by LC-MS analysis. The conditions noted are these: whole blood. Format: ADME, organism-based. The procedure, abridged:
(§2)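 Lewis rats received a single oral dose of 30 mg/kg. Blood was collected at various time points and drug levels were determined.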

Data set [5] can be described thus: Dose normalized AUC in Sprague-Dawley rat at 3 mg/kg, po by HPLC method. The data set is classed as ADME, organism-based. The conditions noted are these: in vivo.
Data set [6] can be described thus: Dose normalized AUC in Sprague-Dawley rat at 30 mg/kg, po by HPLC method. Format: ADME, organism-based. The conditions noted are these: in vivo. The procedure, abridged: as §1
Data set [7] can be described thus: Tmax in Beagle dog at 0.3 mg/kg, po by HPLC method. The conditions noted are these: in vivo. Format: ADME, organism-based, Canis lupus familiaris. The procedure, abridged:
as §1

A short description of data set [8]: Volume of distribution at steady state in Beagle dog at 0.1 mg/kg, iv by HPLC method. The data set is classed as ADME, organism-based, Canis lupus familiaris. The conditions noted are these: in vivo, read-out: Vdss.
Data set [9] is described as follows: Tmax in Sprague-Dawley rat at 30 mg/kg, po by HPLC method. The data set is classed as ADME, organism-based. The settings on record: in vivo. The procedure, abridged:
as §1

Data set [10] can be described thus: Volume of distribution at steady state in Sprague-Dawley rat at 1 mg/kg, iv by HPLC method. Format: ADME, organism-based. The conditions noted are these: in vivo, read-out: Vdss.
Data set [11] is described as follows: Dose normalized AUC in Sprague-Dawley rat at 1 mg/kg, iv by HPLC method. The data set is classed as ADME, organism-based. The settings on record: in vivo.
Data set [12] can be described thus: Drug uptake in Lewis rat blood at 30 mg/kg, po administered as single dose by LC-MS analysis. Format: ADME, organism-based. The conditions noted are these: in vivo, read-out: Drug uptake. The procedure, abridged: as §2
Data set [13] can be described thus: Oral bioavailability in Sprague-Dawley rat at 3 mg/kg by HPLC method. Format: ADME, organism-based. The settings on record: in vivo. The procedure, abridged:
as §1

Data set [14] in a line: Tmax in Sprague-Dawley rat at 3 mg/kg, po by HPLC method. The conditions noted are these: in vivo. Format: ADME, organism-based. The procedure, abridged: as §1
Data set [15] is described as follows: Oral bioavailability in Sprague-Dawley rat at 30 mg/kg by HPLC method. Format: ADME, organism-based. The conditions noted are these: in vivo. The procedure, abridged:
as §1

The nature of data set [16]: Dose normalized AUC in Beagle dog at 0.1 mg/kg, iv by HPLC method. The conditions noted are these: in vivo. Format: ADME, organism-based, Canis lupus familiaris.
Data set [17] can be described thus: Oral bioavailability in Beagle dog at 0.3 mg/kg by HPLC method. Format: ADME, organism-based, Canis lupus familiaris. The conditions noted are these: in vivo. The procedure, abridged: as §1
The nature of data set [18]: Dose normalized Cmax in Sprague-Dawley rat at 3 mg/kg, po by HPLC method. The data set is classed as ADME, organism-based. The conditions noted are these: in vivo. The procedure, abridged:
as §1

Data set [19] in a line: Dose normalized Cmax in Beagle dog at 0.3 mg/kg, po by HPLC method. Format: ADME, organism-based, Canis lupus familiaris. The conditions noted are these: in vivo. The procedure, abridged: as §1
The nature of data set [20]: Dose normalized AUC in Beagle dog at 0.3 mg/kg, po by HPLC method. Format: ADME, organism-based, Canis lupus familiaris. The settings on record: in vivo. The procedure, abridged: as §1

As to `COc1ccc(-c2ccc3ncnc(-c4cccc(C(=O)N5CCN(C(C)=O)CC5)c4)c3c2)cc1OC`, the solubility (thermodynamic) in data set [1] came out at 800 µM (≈ 397 µg/mL). In data set [2], this compound came in with a logP of 1.9.
`COc1ccc(-c2ccc3ncnc(-c4cccc(C(=O)N5CCN(C(C)=O)CC5)c4)c3c2)cn1` registered a thermodynamic solubility in data set [1] above 1000 µM. For the same compound, the logP in [2] was 2.7.
`COc1ncc(-c2ccc3ncnc(-c4cccc(C(=O)N5CCN(C(C)=O)CC5)c4)c3c2)cc1C#N`: the Cmax/dose in data set [3] stood at 20 nM; in data set [18], 48 nM; in data set [19], 440 nM. Moreover, the time to peak (Tmax) is 2 h in data set [4], 0.8 h in [7], 5.3 h in data set [9] and 3.5 h in data set [14]. The thermodynamic solubility in [1] was 210 µM (≈ 103 µg/mL). Also, the AUC/dose in data set [5] turned out to be 500 nM·h; in data set [6], 237 nM·h; in data set [11], 2315 nM·h; in data set [16] it was 2798 nM·h; in [20], 1188 nM·h. Besides, the Vd in data set [8] was found to be 1 L/kg; in data set [10] it was 2 L/kg. The concentration in data set [12] came out at 5000 nM. The bioavailability in data set [13] is 22%; in data set [15] it was 10%; in [17] it was 42%. Moreover, the logP in data set [2] came out at 2.8.
Regarding `CN1CCN(C(=O)c2cccc(-c3ncnc4ccc(-c5cnc6ccccc6c5)cc34)c2)CC1`, the thermodynamic solubility in data set [1] was above 1000 µM. The logP in [2] came to 3.1.
`COc1ncc(-c2ccc3ncnc(-c4cccc(C(=O)N5CCN(C)CC5)c4)c3c2)cc1C(F)(F)F` registered a solubility (thermodynamic) in data set [1] of 850 µM (≈ 431 µg/mL). The logP in data set [2] was 3.9.
In turn, `COc1ccc(-c2ccc3ncnc(N4CCC[C@H](C(=O)N5CCN(C)CC5)C4)c3c2)cn1` displayed a solubility (thermodynamic) in [1] above 1000 µM.
As for `COc1ccc(-c2ccc3ncnc(-c4cncc(C(=O)N5CCN(C)CC5)c4)c3c2)cn1`, in data set [1], the thermodynamic solubility was above 1000 µM. For the same compound, the logP in data set [2] was found to be 1.9.
Regarding `COc1ncc(-c2ccc3ncnc(-c4cccc(C(=O)N5CCN(C)CC5)c4)c3c2)cc1C#N`, the thermodynamic solubility in data set [1] turned out to be 420 µM (≈ 195 µg/mL). This compound displayed a logP in data set [2] of 1.9.
On to `CC(=O)N1CCN(C(=O)c2cccc(-c3ncnc4ccc(-c5cnc6ccccc6c5)cc34)c2)CC1`, for which the thermodynamic solubility in data set [1] turned out to be 610 µM (≈ 297 µg/mL). The same compound showed a logP in data set [2] of 2.8.
The like results for `COc1ncc(-c2ccc3ncnc(-c4cccc(C(=O)N5CCN(C(C)=O)CC5)c4)c3c2)cc1C(F)(F)F` were, in that order, 380 µM (≈ 203 µg/mL) and 3.1.
The like results for `COc1ccc(-c2ccc3ncnc(-c4cccc(C(=O)N5CCN(C)CC5)c4)c3c2)cn1` were, in that order, above 1000 µM and 2.2.
In the case of `COc1ccc(-c2ccc3ncnc(-c4cccc(C(=O)N5CCN(C)CC5)c4)c3c2)cc1OC`, the thermodynamic solubility in data set [1] is 850 µM (≈ 398 µg/mL). This compound showed a logP in data set [2] of 2.8.

As usually defined, the solubility (thermodynamic) is the concentration in solution at equilibrium with solid. As a reminder, the logP is a log measure of how a compound divides between an organic and an aqueous phase. Read a low logP as a more hydrophilic compound. One may read the Tmax as the time from dosing to the highest level. As usually defined, the bioavailability is the share of a dose that reaches the circulation, judged against a reference dose that is usually intravenous.
